# Laboratory results reported in paper PMC4191598 (Journal of Medicinal Chemistry, 2014).
# Experiments:
# human TLR7 = target: T1, human TLR7 (Homo sapiens, UniProt Q9NYK1); test: Human TLR7 reporter gene assay; assay type: cell-based; conditions: for TLR7-agonistic activity (in words): TLR7 reporter gene assay
# T1 sequence (Q9NYK1 27-1049): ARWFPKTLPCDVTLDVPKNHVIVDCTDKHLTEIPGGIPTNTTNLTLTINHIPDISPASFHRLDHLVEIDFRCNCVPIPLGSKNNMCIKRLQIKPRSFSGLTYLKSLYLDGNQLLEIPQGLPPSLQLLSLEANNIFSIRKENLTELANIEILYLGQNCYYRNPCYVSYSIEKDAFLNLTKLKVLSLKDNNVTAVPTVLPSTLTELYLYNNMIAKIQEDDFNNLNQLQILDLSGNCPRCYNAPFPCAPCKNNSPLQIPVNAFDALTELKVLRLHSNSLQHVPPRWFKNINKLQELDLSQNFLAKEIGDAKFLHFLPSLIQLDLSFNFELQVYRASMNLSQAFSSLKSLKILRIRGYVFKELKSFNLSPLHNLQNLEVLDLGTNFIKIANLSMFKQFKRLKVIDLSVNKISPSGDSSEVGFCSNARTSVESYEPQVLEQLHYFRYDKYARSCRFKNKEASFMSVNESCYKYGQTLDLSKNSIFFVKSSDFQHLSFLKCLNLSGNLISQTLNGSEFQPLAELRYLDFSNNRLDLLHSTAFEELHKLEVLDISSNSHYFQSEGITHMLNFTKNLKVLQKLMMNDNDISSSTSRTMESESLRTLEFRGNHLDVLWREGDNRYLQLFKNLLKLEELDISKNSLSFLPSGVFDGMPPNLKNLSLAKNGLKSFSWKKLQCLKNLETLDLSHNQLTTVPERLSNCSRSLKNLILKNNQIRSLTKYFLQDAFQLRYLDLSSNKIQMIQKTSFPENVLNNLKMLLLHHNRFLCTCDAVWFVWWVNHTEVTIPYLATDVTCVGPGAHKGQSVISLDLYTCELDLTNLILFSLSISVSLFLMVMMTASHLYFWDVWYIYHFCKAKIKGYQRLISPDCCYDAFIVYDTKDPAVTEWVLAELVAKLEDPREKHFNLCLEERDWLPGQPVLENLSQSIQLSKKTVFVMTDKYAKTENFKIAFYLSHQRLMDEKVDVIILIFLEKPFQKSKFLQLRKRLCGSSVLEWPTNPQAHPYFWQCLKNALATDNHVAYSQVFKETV
# human TLR8 [1] = target: T2, human TLR8 (Homo sapiens, UniProt Q9NR97); test: Human TLR8 reporter gene assay; assay type: cell-based; conditions: for TLR8-agonistic activity (in words): TLR8 reporter gene assay; for TLR7/TLR8 selectivity (in words): TLR7 and TLR8 reporter gene assays
# T2 sequence (Q9NR97 27-1041): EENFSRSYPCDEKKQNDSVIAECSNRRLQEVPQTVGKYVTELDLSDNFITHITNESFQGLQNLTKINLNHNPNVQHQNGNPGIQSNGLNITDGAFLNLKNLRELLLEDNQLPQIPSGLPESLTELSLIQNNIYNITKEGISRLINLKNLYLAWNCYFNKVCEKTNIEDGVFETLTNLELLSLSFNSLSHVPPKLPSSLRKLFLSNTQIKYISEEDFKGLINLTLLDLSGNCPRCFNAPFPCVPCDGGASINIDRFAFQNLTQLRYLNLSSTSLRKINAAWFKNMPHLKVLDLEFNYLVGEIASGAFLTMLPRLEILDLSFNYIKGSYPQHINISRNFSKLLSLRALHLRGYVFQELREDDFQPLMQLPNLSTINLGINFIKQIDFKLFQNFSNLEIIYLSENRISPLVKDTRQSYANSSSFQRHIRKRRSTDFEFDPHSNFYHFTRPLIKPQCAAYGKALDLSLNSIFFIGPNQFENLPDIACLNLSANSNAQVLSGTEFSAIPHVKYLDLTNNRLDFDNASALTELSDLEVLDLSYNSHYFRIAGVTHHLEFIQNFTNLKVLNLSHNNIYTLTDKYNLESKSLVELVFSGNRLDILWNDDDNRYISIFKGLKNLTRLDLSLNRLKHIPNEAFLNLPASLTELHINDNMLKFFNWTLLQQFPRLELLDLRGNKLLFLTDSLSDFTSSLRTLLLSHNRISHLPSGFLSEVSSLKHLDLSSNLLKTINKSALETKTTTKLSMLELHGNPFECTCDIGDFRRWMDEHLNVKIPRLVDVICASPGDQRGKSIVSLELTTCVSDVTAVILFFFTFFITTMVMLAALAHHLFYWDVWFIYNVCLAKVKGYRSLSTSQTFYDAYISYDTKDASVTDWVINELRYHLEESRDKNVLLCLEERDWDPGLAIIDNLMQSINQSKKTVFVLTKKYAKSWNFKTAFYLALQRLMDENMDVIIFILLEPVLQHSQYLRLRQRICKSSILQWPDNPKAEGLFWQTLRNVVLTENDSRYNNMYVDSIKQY
# In short: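 HEK-Blue cells carrying human TLR8, with secreted alkaline phosphatase under NF-κB/AP-1 promoter control, seeded at ~10^5 cells/mL and grown to confluency. Stimulated with graded concentrations of test compound. Supernatant sAP, proportional to NF-κB induction, read spectrophotometrically at 620 nm using an alkaline phosphatase-specific chromogen in the detection medium.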
# human TLR8 [2] = target: T2, human TLR8; conditions: earlier observation; cited from earlier work
# [3] = tested on: human peripheral blood mononuclear cells (hPBMCs); test: IFN-α induction in human PBMCs; assay type: cell-based; conditions: 12 h stimulation, graded concentrations
# In short: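 Fresh PBMCs were isolated on Ficoll–Hypaque gradients from venous blood of consenting donors and plated at 10^5 cells/well. They were stimulated for 12 h with graded concentrations of test compound. Supernatants were collected by centrifugation and assayed in triplicate with high-sensitivity multisubtype IFN-α ELISA.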
# [4] = tested on: human lymphocytic subsets in whole blood; test: CD69 up-regulation in lymphocytic subsets, ex vivo whole human blood; assay type: cell-based; conditions: 16.5 h
SMILES,TLR7-agonistic activity (in words) (human TLR7),TLR8-agonistic activity (in words) (human TLR8 [1]),further results
"CCCCc1nc2c(s1)c(N)nc1ccccc12 [Compound 22a, 2-Butylthiazolo[5,4-c]quinolin-4-amine]",completely inactive,completely inactive,–
"Nc1nc2c(N)nc3ccccc3c2s1 [Compound 17, thiazolo[4,5-c]quinoline-2,4-diamine]",inactive,inactive,–
"CCCCc1nc2c3ccccc3nc(N)n2n1 [Compound 33, 2-Butyl[1,2,4]triazolo[1,5-c]quinazolin-5-amine]",inactive,inactive,–
"CCCCc1nc2c(o1)c(N)nc1ccccc12 [Compound 22b, 2-Butyloxazolo[5,4-c]quinolin-4-amine]",–,negligibly low TLR8-agonistic activity,–
"CCCCC1CN2C(N)=Nc3ccccc3C2=N1 (stereo not drawn) [Compound 27, 2-Butyl-2,3-dihydroimidazo[1,2-c]quinazolin-5-amine]",entirely inactive,entirely inactive,–
"CCCCc1cc2c(o1)c(N)nc1ccccc12 [Compound 5, 2-butylfuro[2,3-c]quinolin-4-amine]",–,–,TLR8 agonism (in words) (human TLR8 [2]): prominent and selective TLR8 agonism
"CCCCC1CN2C(=N1)C(N)=Nc1ccccc12 (stereo not drawn) [Compound 37, 2-Butyl-1,2-dihydroimidazo[1,2-a]quinoxalin-4-amine]",–,–,TLR7/TLR8 selectivity (in words) (human TLR8 [1]): selective TLR8 agonists
"CCCNc1nc2c(N)nc3ccccc3c2o1 [Compound 13, N^2-Propyloxazolo[4,5-c]quinoline-2,4-diamine]",entirely devoid of any detectable TLR7- or TLR8-agonistic activity,entirely devoid of any detectable TLR7- or TLR8-agonistic activity,–
"CCCCn1cc2c(n1)c(N)nc1ccccc12 [Compound 53, 2-Butyl-2H-pyrazolo[3,4-c]quinolin-4-amine]",–,–,"IFN-α induction [3]: showed IFN-α inducing ability; CD69 expression in cytokine-induced killer-, natural killer-, T- and B-lymphocytic subsets [4]: dramatically enhanced expression"
"CCCCc1nc2c(N)nc3ccccc3c2o1 [Compound 9, 2-Butyloxazolo[4,5-c]quinolin-4-amine]",–,–,IFN-α induction [3]: showed IFN-α inducing ability
"CCCCc1cn2c(n1)c(N)nc1ccccc12 [Compound 39, 2-Butylimidazo[1,2-a]quinoxalin-4-amine]",–,–,TLR7/TLR8 selectivity (in words) (human TLR8 [1]): selective TLR8 agonists
"CCCCc1cn2c(N)nc3ccccc3c2n1 [Compound 29, 2-Butylimidazo[1,2-c]quinazolin-5-amine]",entirely inactive,entirely inactive,–
"CCCCc1nnc2c(N)nc3ccccc3n12 [Compound 49, 1-Butyl[1,2,4]triazolo[4,3-a]quinoxalin-4-amine]",complete loss of activity,complete loss of activity,–
"CCC(=O)Nc1nc2c(N)nc3ccccc3c2s1 [Compound 16, N-(4-Aminothiazolo[4,5-c]quinolin-2-yl)propionamide]",inactive,inactive,–
"CCCCc1nc2c(N)nc3ccccc3n2n1 [Compound 46, 2-Butyl[1,2,4]triazolo[1,5-a]quinoxalin-4-amine]",complete loss of activity,complete loss of activity,–
"CCCNc1nc2c(N)nc3ccccc3c2s1 [Compound 11, N^2-Propylthiazolo[4,5-c]quinoline-2,4-diamine]",–,–,EC50 (human TLR7): 730 nM; IFN-α induction [3]: showed IFN-α inducing ability
